Source: ChEMBL document CHEMBL4043311, “Developing Equipotent Teixobactin Analogues against Drug-Resistant Bacteria and Discovering a Hydrophobic Interaction between Lipid II and Teixobactin” (J Med Chem, 2018)
≈ marks a conversion by molar mass, not a printed value. Calls of active or inactive are those of the source. The calls are words filed in the database; no cut-off is given here.

How the values were obtained:
Staphylococcus aureus [1] = test: Antibacterial activity against methicillin-resistant Staphylococcus aureus BAA-1695 after 20 hrs by broth microdilution method; format: functional; conditions: BAA-1695, 20 h
Method in brief: (§1)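 Broth microdilution per CLSI in cation-adjusted Mueller-Hinton broth with 0.002% polysorbate 80. Analogues were made up as 10 mg/mL DMSO stocks, then diluted in MHB. Inoculum approx. 5×10^5 cells/mL. Incubated 20 h at 37°C; MIC taken as the lowest concentration with no visible growth. Run three times.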

Staphylococcus aureus [2] = test: Antibacterial activity against methicillin-sensitive Staphylococcus aureus TH 4806 after 20 hrs by broth microdilution method; format: functional; conditions: TH 4806, 20 h; method in brief: as §1
Enterococcus faecalis = test: Antibacterial activity against […] Enterococcus faecalis ATCC 29212 after 20 hrs by broth microdilution method; format: functional; conditions: ATCC 29212, 20 h; method in brief: as §1
Streptococcus pneumoniae = test: Antibacterial activity against Streptococcus pneumoniae D39 after 20 hrs by broth microdilution method; format: functional; conditions: D39, 20 h
Method in brief: (§2)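 CLSI broth microdilution in cation-adjusted Mueller-Hinton broth with 3% lysed horse blood for streptococci and 0.002% polysorbate 80. Compounds taken from 10 mg/mL DMSO stocks and diluted in broth. Inoculum about 5×10^5 cells/mL. After 20 h at 37 °C, MIC read as lowest concentration with no visible growth. Done three times.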

Streptococcus pyogenes = test: Antibacterial activity against Streptococcus pyogenes ATCC 19615 after 20 hrs by broth microdilution method; format: functional; conditions: ATCC 19615, 20 h; method in brief: as §2
Staphylococcus aureus [3] = test: Antibacterial activity against Staphylococcus aureus ATCC 29213 at lipid 2/test compound molar ratio 2 preincubated with lipid 2 for 30 mins followed by bacterial inoculation measured after overnight incubation; format: functional
Method in brief: (§3)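 Test agent at 4x or 8x its broth MIC mixed with lipid II or C55-P (2x or 0.5x molar excess over compound) in MHII broth with 0.05% tween-80, 30 min at rt; exponential S. aureus ATCC 29213 then added to final OD600 0.001. Overnight at 37 °C; growth judged by eye and plate-reader absorbance. Run two or three times.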

Staphylococcus aureus [4] = test: Antibacterial activity against Staphylococcus aureus ATCC 29213 at undecaprenyl-phosphate/test compound molar ratio 0.5 to 2 preincubated with undecaprenyl-phosphate for 30 mins followed by bacterial inoculation measured after overnight incubation; format: functional; method in brief: as §3
[5] = Binding affinity to lipid 2 at 1 to 4 nmol after 30 mins by TLC method
Method in brief: (§4)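 Lipid II or C55-P (1 nmol) incubated with 1, 2, 3 or 4 nmol compound in 50 mM Tris/HCl pH 7.5, 30 min at rt. Extracted twice with pyridinium acetate (6 M, pH 4.2)/butanol (1:2), then washed with butanol-saturated water. Organic phase run on silica TLC in chloroform/methanol/water/ammonia (88:48:10:1) and stained with phosphomolybdic acid; loss of lipid band scored. Done twice.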

[6] = Binding affinity to undecaprenyl-phosphate at 1 to 4 nmol after 30 mins by TLC method; method in brief: as §4
Staphylococcus aureus [7] = test: Antibacterial activity against Staphylococcus aureus ATCC 29213 at lipid 2/test compound molar ratio 0.5 preincubated with lipid 2 for 30 mins followed by bacterial inoculation measured after overnight incubation; format: functional; method in brief: as §3

SMILES | MIC (Staphylococcus aureus [1]) [µg/mL] | also measured
CC[C@@H](C)[C@@H](NC(=O)[C@@H](CCC(N)=O)NC(=O)[C@H](CO)NC(=O)[C@@H](NC(=O)[C@H](N)Cc1ccc(-c2ccc(-c3ccccc3)cc2)cc1)[C@@H](C)CC)C(=O)N[C@H](C(=O)N[C@@H](CO)C(=O)N[C@H]1C(=O)N[C@@H](C)C(=O)N[C@@H](CCCCN)C(=O)N[C@@H]([C@@H](C)CC)C(=O)O[C@H]1C)[C@@H](C)CC | 1 (≈ 0.738 µM) | 
CC[C@@H](C)[C@@H](NC(=O)[C@@H](CCCN)NC(=O)[C@H](CO)NC(=O)[C@@H](NC(=O)[C@H](N)Cc1ccc(-c2ccccc2)cc1)[C@@H](C)CC)C(=O)N[C@H](C(=O)N[C@@H](CO)C(=O)N[C@H]1C(=O)N[C@@H](C)C(=O)N[C@@H](CCCCN)C(=O)N[C@@H]([C@@H](C)CC)C(=O)O[C@H]1C)[C@@H](C)CC | 2 (≈ 1.58 µM) | 
CC[C@@H](C)[C@@H](NC(=O)[C@@H](CCC(N)=O)NC(=O)[C@H](CO)NC(=O)[C@@H](NC(=O)[C@H](N)Cc1ccc(-c2ccccc2)cc1)[C@@H](C)CC)C(=O)N[C@H](C(=O)N[C@@H](CO)C(=O)N[C@H]1C(=O)N[C@@H](C)C(=O)N[C@@H](CCCNC(=N)N)C(=O)N[C@@H]([C@@H](C)CC)C(=O)O[C@H]1C)[C@@H](C)CC | 1 (≈ 0.765 µM) | 
CC[C@@H](C)[C@@H](NC(=O)[C@@H](CCC(N)=O)NC(=O)[C@H](CO)NC(=O)[C@@H](NC(=O)[C@@H](Cc1ccccc1)NC)[C@@H](C)CC)C(=O)N[C@H](C(=O)O)[C@@H](C)CC | > 32 | 
CC[C@@H](C)[C@@H](NC(=O)[C@@H](CCC(N)=O)NC(=O)[C@H](CO)NC(=O)[C@@H](N)[C@@H](C)CC)C(=O)N[C@H](C(=O)N[C@@H](CO)C(=O)N[C@H]1C(=O)N[C@@H](C)C(=O)N[C@@H](CCCNC(=N)N)C(=O)N[C@@H]([C@@H](C)CC)C(=O)O[C@H]1C)[C@@H](C)CC | > 32 | 
CC[C@@H](C)[C@@H](NC(=O)[C@@H](CCC(N)=O)NC(=O)[C@H](CO)NC(=O)[C@@H](NC(=O)[C@H](N)Cc1ccc(O)cc1)[C@@H](C)CC)C(=O)N[C@H](C(=O)N[C@@H](CO)C(=O)N[C@H]1C(=O)N[C@@H](C)C(=O)N[C@@H](CCCNC(=N)N)C(=O)N[C@@H]([C@@H](C)CC)C(=O)O[C@H]1C)[C@@H](C)CC | > 32 | 
CC[C@@H](C)[C@@H](NC(=O)[C@@H](CCC(=O)NCCN(C)C)NC(=O)[C@H](CO)NC(=O)[C@@H](NC(=O)[C@H](N)Cc1ccc(-c2ccccc2)cc1)[C@@H](C)CC)C(=O)N[C@H](C(=O)N[C@@H](CO)C(=O)N[C@H]1C(=O)N[C@@H](C)C(=O)N[C@@H](CCCCN)C(=O)N[C@@H]([C@@H](C)CC)C(=O)O[C@H]1C)[C@@H](C)CC | 2 (≈ 1.48 µM) | 
CC[C@@H](C)[C@@H](NC(=O)[C@@H](CCC(N)=O)NC(=O)[C@H](CO)NC(=O)[C@@H](NC(=O)[C@H](N)Cc1ccc(N)cc1)[C@@H](C)CC)C(=O)N[C@H](C(=O)N[C@@H](CO)C(=O)N[C@H]1C(=O)N[C@@H](C)C(=O)N[C@@H](CCCNC(=N)N)C(=O)N[C@@H]([C@@H](C)CC)C(=O)O[C@H]1C)[C@@H](C)CC | > 32 | 
CC[C@@H](C)[C@@H](NC(=O)[C@@H](CCC(N)=O)NC(=O)[C@H](CO)NC(=O)[C@@H](NC(=O)[C@H](N)Cc1ccc(O[C@H]2O[C@@H](CO)[C@@H](O)[C@@H](O)[C@@H]2O)cc1)[C@@H](C)CC)C(=O)N[C@H](C(=O)N[C@@H](CO)C(=O)N[C@H]1C(=O)N[C@@H](C)C(=O)N[C@@H](CCCNC(=N)N)C(=O)N[C@@H]([C@@H](C)CC)C(=O)O[C@H]1C)[C@@H](C)CC | > 32 | 
CCCc1ccc(-c2ccc(C[C@@H](N)C(=O)N[C@H](C(=O)N[C@@H](CO)C(=O)N[C@H](CCC(N)=O)C(=O)N[C@@H](C(=O)N[C@H](C(=O)N[C@@H](CO)C(=O)N[C@H]3C(=O)N[C@@H](C)C(=O)N[C@@H](CCCCN)C(=O)N[C@@H]([C@@H](C)CC)C(=O)O[C@H]3C)[C@@H](C)CC)[C@H](C)CC)[C@@H](C)CC)cc2)cc1 | 0.5 (≈ 0.379 µM) | 
CC[C@@H](C)[C@@H](NC(=O)[C@@H](CCC(N)=O)NC(=O)[C@H](CO)NC(=O)[C@@H](NC(=O)C(Cc1ccccc1)NC)[C@@H](C)CC)C(=O)N[C@H](C(=O)N[C@@H](CO)C(=O)N[C@H]1C(=O)N[C@@H](C)C(=O)N[C@@H](CCCNC(=N)N)C(=O)N[C@@H]([C@@H](C)CC)C(=O)O[C@H]1C)[C@@H](C)CC (some centres undefined) | 2 (≈ 1.61 µM) | 
CC[C@@H](C)[C@@H](NC(=O)[C@@H](CCCNC(=N)N)NC(=O)[C@H](CO)NC(=O)[C@@H](NC(=O)[C@H](N)Cc1ccc(-c2ccccc2)cc1)[C@@H](C)CC)C(=O)N[C@H](C(=O)N[C@@H](CO)C(=O)N[C@H]1C(=O)N[C@@H](C)C(=O)N[C@@H](CCCCN)C(=O)N[C@@H]([C@@H](C)CC)C(=O)O[C@H]1C)[C@@H](C)CC | 2 (≈ 1.53 µM) | 
CC[C@H](C)[C@H](NC(=O)[C@H](N)Cc1ccccc1)C(=O)N[C@@H](COP(=O)(O)O)C(=O)N[C@H](CCC(N)=O)C(=O)N[C@@H](C(=O)N[C@H](C(=O)N[C@@H](CO)C(=O)N[C@H]1C(=O)N[C@@H](C)C(=O)N[C@@H](CCCNC(=N)N)C(=O)N[C@@H]([C@@H](C)CC)C(=O)O[C@H]1C)[C@@H](C)CC)C(C)C | > 32 | 
CC[C@@H](C)[C@H]1NC(=O)[C@H](CCCNC(=N)N)NC(=O)[C@H](C)NC(=O)[C@H](NC(=O)[C@@H](N)CO)[C@H](C)CC1=O | > 32 | 
CC[C@@H](C)[C@@H](NC(=O)[C@@H](CCC(N)=O)NC(=O)[C@H](CO)NC(=O)[C@@H](NC(=O)[C@H](N)Cc1ccc(C)cc1)[C@@H](C)CC)C(=O)N[C@H](C(=O)N[C@@H](CO)C(=O)N[C@H]1C(=O)N[C@@H](C)C(=O)N[C@@H](CCCNC(=N)N)C(=O)N[C@@H]([C@@H](C)CC)C(=O)O[C@H]1C)[C@@H](C)CC | 2 (≈ 1.61 µM) | 
CC[C@@H](C)[C@@H](NC(=O)[C@@H](CCC(N)=O)NC(=O)[C@H](CO)NC(=O)[C@@H](NC(=O)[C@H](N)Cc1ccc(-c2ccc(C)cc2)cc1)[C@@H](C)CC)C(=O)N[C@H](C(=O)N[C@@H](CO)C(=O)N[C@H]1C(=O)N[C@@H](C)C(=O)N[C@@H](CCCCN)C(=O)N[C@@H]([C@@H](C)CC)C(=O)O[C@H]1C)[C@@H](C)CC | 0.5 (≈ 0.387 µM) | 
CC[C@@H](C)[C@@H](NC(=O)[C@@H](CCC(N)=O)NC(=O)[C@H](CO)NC(=O)[C@@H](NC(=O)[C@@H](Cc1ccccc1)NC)[C@@H](C)CC)C(=O)N[C@H](C(=O)N[C@@H](CO)C(=O)N[C@H]1C(=O)N[C@@H](C)C(=O)N[C@@H](CCCCN)C(=O)N[C@@H]([C@@H](C)CC)C(=O)O[C@H]1C)[C@@H](C)CC | 1 (≈ 0.822 µM) | 
CC[C@@H](C)[C@@H](NC(=O)[C@@H](CCC(N)=O)NC(=O)[C@H](CO)NC(=O)[C@@H](NC(=O)[C@H](N)Cc1ccc(-c2ccccc2)cc1)[C@@H](C)CC)C(=O)N[C@H](C(=O)N[C@@H](CO)C(=O)N[C@H]1C(=O)N[C@@H](C)C(=O)N[C@@H](CCCCN)C(=O)N[C@@H]([C@@H](C)CC)C(=O)N[C@H]1C)[C@@H](C)CC | 0.25 (≈ 0.196 µM) | MIC (Staphylococcus aureus [2]): 0.25 µg/mL (≈ 0.196 µM); MIC (Enterococcus faecalis): 0.5 µg/mL (≈ 0.391 µM); MIC (Streptococcus pneumoniae): < 0.032 µg/mL; MIC (Streptococcus pyogenes): < 0.25 µg/mL; Activity (Staphylococcus aureus [3]): inactive; Activity (Staphylococcus aureus [4]): Active; Activity [5]: Active; Activity [6]: inactive; Activity (Staphylococcus aureus [7]): Active
CC[C@@H](C)[C@@H](NC(=O)[C@@H](CCC(N)=O)NC(=O)[C@H](CO)NC(=O)[C@@H](NC(=O)[C@@H](Cc1ccccc1)NC(=O)CN1CCOCC1)[C@@H](C)CC)C(=O)N[C@H](C(=O)N[C@@H](CO)C(=O)N[C@H]1C(=O)N[C@@H](C)C(=O)N[C@@H](CCCNC(=N)N)C(=O)N[C@@H]([C@@H](C)CC)C(=O)O[C@H]1C)[C@@H](C)CC | > 32 | 
CC[C@@H](C)[C@@H](NC(=O)[C@@H](CCC(N)=O)NC(=O)[C@H](CO)NC(=O)[C@@H](NC(=O)[C@H](N)Cc1ccc(-c2ccc(C(F)(F)F)cc2)cc1)[C@@H](C)CC)C(=O)N[C@H](C(=O)N[C@@H](CO)C(=O)N[C@H]1C(=O)N[C@@H](C)C(=O)N[C@@H](CCCCN)C(=O)N[C@@H]([C@@H](C)CC)C(=O)O[C@H]1C)[C@@H](C)CC | 0.5 (≈ 0.371 µM) | 
